We go through 97 molecules from ChEMBL document CHEMBL4513216, “Probing the Open Global Health Chemical Diversity Library for Multistage-Active Starting Points for Next-Generation Antimalarials” (ACS Infect Dis, 2020).

The nature of this series: Toxicity liver stage against HepG2, at 10uM. The format is cell-based. Details: test concentration 10 uM, cell line HepG2-A16-CD81EGFP. The note with it: human, HepG2-A16-CD81EGFP cells; read-out: INHIBITION
The method, boiled down:
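Uninfected HepG2-A16-CD81EGFP cells, 3 × 10^3 per well, 1536-well, plated on prespotted compound at 10 μM final, parasite-free screening media added to match infected plates; puromycin 10 μM positive, DMSO 0.5% negative; run in parallel with 48 h PbLuc assay at 37 °C, 5% CO2; viability by CellTiter-Glo luminescence, normalized to controls.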
As to `c1cc(CN2CCOC[C@H]2c2nc(-c3ccncc3)c[nH]2)ccn1`, the cytotoxicity at 10 µM was -2.65%.
In the case of `CCCSc1ncccc1C(=O)NCc1ccc(S(N)(=O)=O)cc1` it was 6.02%.
In the case of `O=C(CCc1nc2cc(Br)cnc2[nH]1)NCCCn1ccnc1` it was 0.905%; in that of `CC(C)n1cc(C(=O)NCCCn2ccnc2)c2n[nH]c(=O)c-2c1`, -4.17%; in that of `C[C@H]1C[C@H]2CN(S(=O)(=O)c3ccc(F)cc3)CC[C@H]2O1`, 1.79%.
In the case of `COCC1c2nnn(CC3CC3)c2CCN1C(=O)N1CCCC1` (configuration not stated) it was -131%; in that of `CCOCC(=O)N1Cc2nccn2CC(CN(C)C)C1` (configuration not stated), -124%; in that of `CNc1oc(-c2ccc(OC)c(S(=O)(=O)N3CCCC3)c2)nc1C#N`, 3.33%.
For the molecule `CCCn1nc(C)c2c(C(F)F)cc(=O)n(CC(=O)O)c21`, the cytotoxicity at 10 µM stood at 1.76%.
In the case of `Cc1nc(NC2CC(C)(C)NC(C)(C)C2)c2c(n1)c(C)nn2C` it was -11.5%; in that of `Cc1ccnn1C(C)C(=O)Nc1cc(-c2ccncc2)[nH]n1` (configuration not stated), -10.7%.
Then `CNC(=O)c1sc2ncccc2c1C1CCN(C(=O)CCOC)C1` (configuration not stated), with 6.42%; and `CNc1ccc(C2CN(c3nc(C)cc(C)n3)CCO2)nc1` (configuration not stated), with 0.575%.
In the case of `CCC(=O)N1CCc2c(O)nc(C3CCCCN3C(=O)C3CC3)nc2C1` (configuration not stated) it was 3.3%; in that of `CCn1cc(S(=O)(=O)N2CCCCCC2c2cc(C)no2)cn1` (configuration not stated), 8.24%.
Turning to `CNc1nccc(C2CCCCN2Cc2cnn3cccnc23)n1` (configuration not stated), the cytotoxicity at 10 µM is 0.247%.
In the case of `Cc1nccc(N2CCCC(C)(c3[nH]ncc3C(N)=O)C2)n1` (configuration not stated) it was 1.86%; in that of `Cc1cccc(C2CCCN2S(=O)(=O)N(C)C)n1` (configuration not stated), -5.5%; in that of `CC(=O)NC[C@]1(O)CCN(C(=O)c2ccc(C)c(F)c2)C[C@H]1O`, -2.78%.
`COc1ccnc(N(C)Cc2c(C)noc2C)n1`: the cytotoxicity at 10 µM is -3.84%.
Then `CCNc1nnc(SCc2nnc(C(C)(C)C)o2)s1`, with -1.79%.
Then `CC(NC(=O)Nc1ccc(-c2csnn2)cc1)C(=O)NC(C)(C)C` (configuration not stated), with 9.11%; and `CCN1CCN(C(=O)c2cc(F)cc3nc(C)c(C)nc23)CC1`, with -2.25%.
In the case of `FC(F)(F)CCN(Cc1ccon1)C1CCCC1` it was 1.87%; in that of `CN(CC(=O)NCCc1cc2ccccc2o1)S(C)(=O)=O`, 6.56%.
With `CCOC(=O)C1(NC(=O)CCNc2cc(C)ccc2OC)CCCCC1`, the cytotoxicity at 10 µM is 6.47%.
In the case of `CN(Cc1nc(C(F)(F)F)cs1)C(=O)CCc1cccnc1`, the cytotoxicity at 10 µM worked out at 9.75%.
`Cn1c(CCCNC(=O)Nc2cn[nH]c2)nc2ccccc21`: the cytotoxicity at 10 µM worked out at 21.9%.
In the case of `CCn1c(C)cc(C(=O)N2CCC(NC(=O)c3cc(C)no3)CC2)c1C` it was -1.1%; in that of `CN(C)C(=O)c1cccc(CCNc2ccccc2S(C)(=O)=O)c1`, 11.5%; in that of `CC1CCC(NC(=O)CNC2(c3cccc(Br)c3)CCOCC2)CC1` (configuration not stated), 2.94%.
Then `N#Cc1cccnc1N1CCC(OCCc2ccccc2)CC1`, with -11%; and `CC(NC(=O)Nc1ccc(S(C)(=O)=O)cc1)c1ccc2c(c1)CC(=O)N2` (configuration not stated), with 0.0793%.
Then `CC(C)(C)NC(=O)CN1CCCN(Cc2ccc(C#N)cc2)CC1`, with -4.78%.
As to `Cc1ccccc1-c1noc(CN2CCC(c3ccn[nH]3)CC2)n1`, the cytotoxicity at 10 µM stood at 1.98%.
For the molecule `CC(C)C(C(=O)N1CCN(Cc2cscn2)CC1)n1cncn1` (configuration not stated), the cytotoxicity at 10 µM came to 7.89%.
Then `O=C(c1ncoc1C1CCCO1)N1CCC2(CCCCC2)CC1` (configuration not stated), with -7%; and `CNC(=O)c1ccc(=O)n(Cc2csc(C(C)(C)C)n2)c1`, with 6.8%.
As for `Cc1cc(C(=O)N2CCC(NC(=O)c3cccnc3)CC2)c(C)o1`, the cytotoxicity at 10 µM is -2.44%.
In the case of `COC(=O)c1ccccc1NS(=O)(=O)c1c(C)nn(C)c1C` it was -4.12%; in that of `O=C(c1nc(=O)[nH][nH]1)N1CCC2(CCCCC2)C1`, 11.4%; in that of `CC(C)Cc1nc(COc2ccc(N(C)C(N)=O)cc2)no1`, 30.5%.
Then `CC(C)c1nnc(CN(C)C(c2ccc(F)cc2)c2cccnc2)o1` (configuration not stated), with 4.11%; and `CCCC(C)(C)NC(=O)c1cnc(CC)s1`, with 10.2%.
For the molecule `CC/C=C(/C)C(=O)NS(=O)(=O)c1ccc(C#N)cc1C(F)(F)F`, the cytotoxicity at 10 µM came to 11.8%.
In the case of `CC(C)c1csc(C2CCCN(C(=O)c3ccc(=O)n(C)n3)C2)n1` (configuration not stated) it was 9.24%.
`CCn1c(C)nnc1CN(C)C1CCN(Cc2cnc(C)cn2)C1` (configuration not stated): the cytotoxicity at 10 µM is 14.6%.
In the case of `COc1ccc(NC(=O)NC(C)c2nc[nH]n2)cc1` (configuration not stated) it was -7.71%; in that of `CSC(C)(C)CNC(=O)NCCC1CCN(C)CC1`, 22.3%.
For the molecule `CN1CCCC(CNC(=O)N2CCN(Cc3ccon3)CC2)C1` (configuration not stated), the cytotoxicity at 10 µM was found to be 15.5%.
Turning to `CC(=O)N1CCC(C(=O)NCCN2CCC(C)CC2)CC1`, the cytotoxicity at 10 µM is 12.8%.
Then `O=C(NCCN1CCCCC1CO)c1cc(-c2ccccc2)on1` (configuration not stated), with -5.53%.
In the case of `CN(CC1CCOC1)S(=O)(=O)c1cccc(C(=O)N2CCCCCC2)c1` (configuration not stated) it was -0.825%.
In the case of `Cc1cc(C(=O)NCc2csc(N(C)C)n2)c2ccc(C)c(C)c2n1` it was -0.724%; in that of `Cc1cc(C2CCC2)nc(NCC(C)(C)CO)n1`, -2.56%; in that of `COc1ccccc1OC1CCN(C(=O)c2c[nH]c(=O)[nH]c2=O)CC1`, 8.45%.
With `Cc1cccnc1CC(C)NC1CCSCC1` (configuration not stated), the cytotoxicity at 10 µM was determined as 2.28%.
Then `CCN(Cc1noc(CC(C)C)n1)Cc1cc2ccc(F)cc2[nH]c1=O`, with 3.34%; and `CN(CCCc1cnn(C)c1)C(=O)C1CCC(=O)N(C2CCCC2)C1` (configuration not stated), with 5.89%; and `COCCCn1c(CN2CCCCO2)cnc1S(=O)(=O)C1CCCC1`, with 4.24%.
In the case of `COc1ccc(CN(C)c2nccc(-c3cn(C)nc3C)n2)cc1` it was 13.6%; in that of `Cc1nc(O)cc(CCNC(=O)C2CC(=O)N(CC(C)C)C2)n1` (configuration not stated), -8.11%.
`Cc1nc(N)sc1C(=O)N1CCCC(c2nccn2CCCN(C)C)C1` (configuration not stated): the cytotoxicity at 10 µM is -6.82%.
In the case of `c1ncn(CC2CN(Cc3nc(C4CC4)no3)CCO2)n1` (configuration not stated) it was -8.45%; in that of `CC(NC(=O)NCCCN1CCCC1=O)c1nncn1C` (configuration not stated), -3.08%; in that of `COc1cccc(-c2noc(CN3CCOCC3C)n2)c1` (configuration not stated), -11.7%.
In the case of `c1cncc(-c2noc(CNCC3CCCN3c3cccnn3)n2)c1` (configuration not stated) it was -4.6%; in that of `Cc1csc(CCNC(=O)NC(C)Cn2cccn2)n1` (configuration not stated), -18%.
Then `O=C(Cc1cccnc1)N1CCCC(n2cncn2)C1` (configuration not stated), with -13.1%.
Regarding `OC(CN1CCC(c2ccn[nH]2)CC1)c1ccc(F)cc1F` (configuration not stated), the cytotoxicity at 10 µM was -17.9%.
In the case of `Cc1nccn1CC1CCCN1S(=O)(=O)Cc1cccc(F)c1` (configuration not stated) it was -15.8%; in that of `O=C(Nc1cccnc1N1CCCC1)C1CCS(=O)(=O)C1` (configuration not stated), -13.1%.
As to `CN(CCC(=O)N1CCc2sccc2C1)Cc1ccc2c(c1)OCCO2`, the cytotoxicity at 10 µM was -14.8%.
On to `Cc1cnn(CC2CN(CC(=O)N(C)Cc3cnn(C)c3)CCO2)c1` (configuration not stated), for which the cytotoxicity at 10 µM was -18.4%.
Then `Cn1nc2c(cc1=O)CN(Cc1nc(-c3ccsc3)no1)CC2`, with -2.21%; and `O=C(NCCCN1CCc2ccccc2C1)c1ccccc1Cl`, with -13%; and `Cc1cn2c(n1)CCC(NC(=O)c1oc(Br)cc1C)C2` (configuration not stated), with -20.8%.
Then `COCc1ccc(C(=O)N2CCN(CC(C)O)CC2)cc1` (configuration not stated), with 0.0264%; and `CC(C)C(NC(N)=O)C(=O)NCc1ccc(N2CCCC2)nc1` (configuration not stated), with -16.9%.
In the case of `Cc1cccc(NC(=O)Cn2nc3ccccn3c2=O)c1C` it was -13.4%.
Take `Cc1ccccc1OCC(=O)N1CCN(C2CCOC2=O)CC1` (configuration not stated): the cytotoxicity at 10 µM is -19.3%.
Then `Cc1cnn(CCC(=O)N2CCCC(c3nc(C)c(C)s3)C2)c1` (configuration not stated), with -19.2%; and `Cc1cc(C)n(C2CCCN(C(=O)c3c(C)noc3C)C2)n1` (configuration not stated), with -6.41%.
In the case of `NC(=O)C1CCN(CCc2ccc(NC(=O)C3CCC3)cc2)CC1` it was -3.86%; in that of `Cc1nn(C)c(Cl)c1C1CCCN1CCc1ccccn1` (configuration not stated), 4.6%.
Then `O=C(c1cccc(CN2CCCC2)c1)N1CCCC(n2cncn2)C1` (configuration not stated), with -11.9%.
`Cc1ccc(N2CCCC(NCc3ccncc3)C2)nn1` (configuration not stated): the cytotoxicity at 10 µM was determined as 2.55%.
For `CCS(=O)(=O)N1CCOC2(CCCN(c3cnccn3)C2)C1` (configuration not stated), the cytotoxicity at 10 µM is 2.66%.
With `CCN1CCOCC12CCN(C(=O)C1CCCC1)CC2`, the cytotoxicity at 10 µM is -0.272%.
In the case of `O=C([C@@H]1CC[C@@H]2[C@@H](CCN2Cc2cccc(F)c2)O1)N1CCCCO1` it was -6.71%; in that of `CS(=O)(=O)N1C[C@H](C(=O)Nc2cccnc2)[C@@H]2CCO[C@@H]2C1`, -104%.
In the case of `CC(C)N1CCN(c2ccc3ccc(C(=O)NC4CCCC4)cn23)CC1` it was 1.26%; in that of `CN(C)C(=O)C1OC2(CCNCC2)c2ccccc21` (configuration not stated), 0.37%.
Take `COc1ccc(CN2CCN(C(C)=O)CC3(CC(=O)N(C)C3)C2)cc1` (configuration not stated): the cytotoxicity at 10 µM worked out at 9.74%.
On to `Nc1ncc(-c2csc(NC(=O)C[C@H]3COCCN3)n2)cn1`, for which the cytotoxicity at 10 µM was -2.83%.
In the case of `COc1cccc(C2c3c(n[nH]c3C)N=C3COC(=O)C32)c1OC` (configuration not stated) it was -5.34%.
Then `O=C(CC1[C@H]2CN(Cc3ccc(F)cc3)C[C@@H]12)N1CCCC1` (some centres not stated), with -0.744%.
